These results are taken from paper PMC2893247 (Journal of natural products, 2008).

For one assay, the system named is pGL3-Control construct. The experiment in a line: Luciferase expression from control construct pGL3-Control in T47D cells. Conditions: for IC50: Homo sapiens, T47D, read-out: IC50 on luciferase expression from pGL3-control. The assay is classed as cell-based, human. The gist of the method:
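T47D cells in DMEM/F12 with 10% FCS were transiently transfected with the constitutive pGL3-Control luciferase construct. Cells were treated with test compound and exposed to hypoxia (1% O2). Luciferase read-out as % inhibition = (1 − treated/induced light output) × 100. IC50 taken from concentration-response data, one experiment in triplicate.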

The subject of assay [1] is HIF-1. The experiment in a line: PC-3 cell-based reporter assay for HIF-1 activity. The arrangement: species or system human. The gist of the method: (§1)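 PC-3 or T47D cells in DMEM/F12 with 10% FCS were transiently transfected with the HIF-1 reporter pHRE3-TK-luc. HIF-1 was induced by hypoxia (1% O2) or 10 μM 1,10-phenanthroline with test compound present. % inhibition = (1 − treated/induced luminescence) × 100. IC50 from concentration-response data, one experiment in triplicate. Potency given as fold change in IC50 relative to a reference analogue.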
On the technique in general: Reporter assays use an easily measured gene product as a stand-in for the process of interest.

Assay [2] relates to HIF-1. The experiment in a line: T47D cell-based reporter assay for HIF-1 activity. Details: species or system human. The gist of the method:
as §1

In a further assay the test system is MDA-MB-231 cells. Description: Cell proliferation/viability assay, MDA-MB-231. The assay is classed as cell-based, human. Conditions: normoxic or hypoxic conditions, data not shown. The procedure, abridged:
(§2)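 Cells kept in DMEM/F12 with 10% FCS and antibiotics at 37°C. Plated at 30,000 cells/well and left overnight, then given test compound in serum-free medium. After 30 min, incubated 48 h under normoxia (5% CO2/95% air) or hypoxia (1% O2/5% CO2/94% N2). Viability read by neutral red or by sulforhodamine B (TCA fix, 0.4% dye, Tris extraction, A490 minus A690). Reported as % inhibition versus control.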

For another assay, the system named is PC-3 cells. Description: Cell proliferation/viability assay, PC-3. The assay is classed as cell-based, human. Conditions: normoxic or hypoxic conditions, data not shown. The procedure, abridged:
as §2

For a further assay, the system named is VEGF. The experiment in a line: ELISA assay for secreted VEGF protein in T47D cells. The assay is classed as cell-based, human. Conditions: 16 h; for effect on hypoxic induction of secreted VEGF protein: hypoxia (1% O2). The gist of the method: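 T47D cells plated at 356,000/well and incubated overnight at 37°C. Test compound added in serum-free DMEM/F12. After 30 min in air, treatment continued 16 h under 1% O2/5% CO2/94% N2 or with 10 μM 1,10-phenanthroline. Secreted VEGF in conditioned medium measured by ELISA and normalised to total lysate protein (BCA assay).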
For orientation: An ELISA detects its analyte on a solid surface through an enzyme-linked reagent.

A further assay deals with HIF-1α protein. Description: Western blot for nuclear HIF-1α protein in T47D cells. The assay is classed as cell-based, human. Conditions: T47D nuclear extract; for effect on induction of HIF-1α protein by hypoxia: 4 h hypoxia (1% O2). The procedure, abridged:
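T47D cells plated at 10 × 10^6 per 100 mm dish for 16 h. Test compound given 30 min at 37°C, then 10 μM 1,10-phenanthroline or 1% O2 for 4 h. Nuclear extracts (60 μg protein) run on 8% SDS-PAGE and blotted to nitrocellulose. Probed with anti-HIF-1α monoclonal antibody (1:500, 1 h, RT), then HRP anti-mouse (1:30,000, 40 min), with chemiluminescent detection.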
For orientation: A western blot detects proteins with antibodies after separation by electrophoresis.

The test system of assay [3] is NADH-ubiquinone oxidoreductase (complex I). The experiment in a line: Respiration of digitonin-permeabilized T47D cells, complex I substrates. The assay is classed as cell-based, human. Conditions: malate and pyruvate.

Entries after “also recorded” stand apart in the source; their conditions may differ.

As to `COC(=O)[C@]12CCCC(C)(C)[C@@H]1CC[C@@]1(C)[C@@H]3CC=C(C(C)=O)[C@H](C=O)[C@@]3(C)C(=O)C[C@@H]12` [Compound 8, 24-methyl-12,24,25-trioxoscalar-16-en-22-oate], in the assay with pGL3-Control construct, the half-inhibitory concentration (IC50) – broadly, the concentration that inhibits the measured activity by half – stood at 23 µM. Further, the “reduction in potency of HIF-1 inhibition in comparison to 7” value is given as 11 to 15 fold in the assay on HIF-1 [1] and 5 to 7 fold with HIF-1 [2].

`CC(=O)C1=CC[C@H]2[C@]3(C)CC[C@H]4C(C)(C)CCC[C@]4(CO)[C@H]3CC(=O)[C@]2(C)[C@H]1C=O` [Compound 9, 22-hydroxy-24-methyl-12,24-dioxoscalar-16-en-25-al]: the IC50 in the assay with pGL3-Control construct was determined as 2.6 µM.

As to `C/C(=C\CCc1ccoc1)CC/C=C(\C)CCCC1=CC(=O)OC1` [Compound 6, furospongolide], the “effect on cell proliferation/viability” value with MDA-MB-231 cells and with PC-3 cells was “Neither 6 nor the 6/6a mixture affected” in each case. In addition, in the assay with VEGF (30 μM, 1,10-phenanthroline (10 μM)), the “effect on increase in secreted VEGF protein level caused by 1,10-phenanthroline” value is listed as “did not affect”. Also, the entries for the “effect on hypoxic induction of secreted VEGF protein” value with VEGF and in the assay with VEGF (listed as Furospongolide) were “decreased hypoxic induction of secreted VEGF proteins in a concentration-dependent manner; also recorded: inhibits hypoxic induction of HIF-1 target VEGF protein” and “blocked the induction”, respectively. For the same molecule, in the assay with HIF-1 [2], the “selectivity towards HIF-1 inhibition relative to suppression of hypoxic T47D cell proliferation/viability” value is reported as “more than 10 fold”. In the assay with HIF-1α protein (4 h 1,10-phenanthroline 10 μM), the “effect on induction of HIF-1α protein by 1,10-phenanthroline” value is “only weakly inhibited”. Also, the “effect on induction of HIF-1α protein by hypoxia” value was “blocked the induction of HIF-1α protein by hypoxia; also recorded: blocks the induction of nuclear HIF-1 α protein accumulation” in the assay with HIF-1α protein and “inhibiting the hypoxic induction of HIF-1α protein” in the assay on HIF-1α protein (listed as Furospongolide). In assay [3], the “effect on complex I-mediated mitochondrial respiration” value is “selectively inhibits mitochondrial complex I-mediated respiration; also recorded: disrupting complex I”.

As for `C=C(C)[C@H]1Cc2c(ccc3c2O[C@@H]2COc4cc(OC)c(OC)cc4[C@@H]2C3=O)O1` [rotenone, reference compound], the “effect on complex I-mediated mitochondrial respiration” value in assay [3] is on record as “inhibited”.

For the molecule `CC(=O)C1=CC[C@H]2[C@]3(C)CC[C@H]4C(C)(C)CCC[C@]4(CO)[C@H]3C[C@H](O)[C@]2(C)[C@H]1C=O` [Compound 7, 22-Hydroxy-24-methyl-12α-hydroxy-24-oxoscalar-16-en-25-al], the “effect on luciferase expression from control construct pGL3-Control” value with pGL3-Control construct (Figure 1B, 1D) was “suppressed luciferase expression”.
